In ChEMBL document CHEMBL1150326 (Bioorg Med Chem, 2008):
Activity calls are given as the source filed them. The calls are words filed in the database; no cut-off is given here.

Key:
CCRF-CEM [1] = assay: Cytotoxicity against taxol-resistant human CCRF-CEM cells after 72 hrs by XTT assay; assay type: functional, cell-based
Procedure, shortened: (§1)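 Leukaemic CCRF-CEM cells and their taxol- and vinblastine-resistant sublines exposed for 72 h. XTT assay read at 450 and 630 nm after 6 h with phenazine methosulfate-XTT at 37 °C. IC50 obtained by the median-effect principle from six or seven concentrations, in duplicate or triplicate.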

CCRF-CEM [2] = assay: Cytotoxicity against vinblastine-resistant human CCRF-CEM cells after 72 hrs by XTT assay; assay type: functional, cell-based; procedure, shortened: as §1
CCRF-CEM [3] = assay: Cytotoxicity against human CCRF-CEM cells after 72 hrs by XTT assay; assay type: functional, cell-based; procedure, shortened: as §1
CCRF-CEM [4] = assay: Selectivity ratio of IC50 for vinblastine-resistant human CCRF-CEM cells to IC50 for human CCRF-CEM cells; assay type: functional
Procedure, shortened: (§2)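 Fold resistance: IC50 in the taxol- or vinblastine-resistant CCRF-CEM subline divided by the IC50 in parent CCRF-CEM.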

MX1 [5] = assay: Cytotoxicity against human MX1 cells after 72 hrs by SRB assay; assay type: functional, cell-based; conditions: MX1, 72 h
Procedure, shortened: (§3)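 Solid tumour cells (breast MX-1, colon HCT116) exposed for 72 h. Growth measured by SRB assay. IC50 obtained by median-effect plot from six or seven concentrations, in duplicate or triplicate.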

HCT-116 = assay: Cytotoxicity against human HCT116 cells after 72 hrs by SRB assay; assay type: functional, cell-based; conditions: HCT-116, 72 h; procedure, shortened: as §3
CCRF-CEM [6] = assay: Selectivity ratio of IC50 for taxol-resistant human CCRF-CEM cells to IC50 for human CCRF-CEM cells; assay type: functional; procedure, shortened: as §2
MX1 [7] = assay: Antitumor activity in human MX1 cells xenografted mouse assessed as complete tumor remission at 50 mg/kg, iv administered in Q2D x 8 schedule; assay type: functional, organism-based; design: dose 50 mg/kg
Mus musculus [8] = assay: Toxicity against human MX1 cells xenografted mouse assessed as body weight loss at 50 mg/kg, iv administered in Q2D x 8 schedule; assay type: organism-based; design: dose 50 mg/kg, route intravenous; conditions: in vivo
Procedure, shortened: (§4)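 Nude nu/nu male mice (8 weeks or older, 22 g or more) carrying xenografts, given i.v. tail-vein injections in DMSO/Tween 80/saline vehicle, n = 3. Host toxicity taken as body weight change from the initial pretreatment weight, tracked through and after dosing.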

[9] = Chemical stability assessed as half life at 1 mg in DMSO/Tween 80/normal saline solution; assay type: physicochemical
Procedure, shortened: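 1 mg of compound held in i.v. vehicle (DMSO/Tween 80/normal saline, 0.5:0.4:1.6 v/v/v). Degradation followed by silica TLC (CHCl3/MeOH 10:1) and confirmed by reversed-phase HPLC.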

MX1 [10] = assay: Antitumor activity in human MX1 cells xenografted mouse assessed as complete tumor suppression at 50 mg/kg, iv administered in Q2D x 8 schedule; assay type: functional, organism-based; design: dose 50 mg/kg
Mus musculus [11] = assay: Toxicity against human MX1 cells xenografted mouse assessed as body weight loss at 100 mg/kg, iv administered in Q2D x 5 schedule; assay type: organism-based; design: dose 100 mg/kg, route intravenous; conditions: in vivo; procedure, shortened: as §4
U-87 MG = assay: Antitumor activity in human U87 MG cells xenografted mouse at 100 mg/kg, iv administered in Q2D x 5 schedule; assay type: functional, organism-based; design: dose 100 mg/kg; conditions: U-87MG ATCC
[12] = Stability in rat plasma assessed as half life at 5 ug/mL by HPLC; assay type: ADME, cell-free
Procedure, shortened: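 Rat plasma (100 µL, 5 µg/mL compound) deproteinised with acetonitrile (1:2), centrifuged at 10,000 g for 10 min and filtered. Analysed by HPLC on methanol:10 mM NaH2PO4 (60:40, pH 3.0) at 0.8 mL/min, UV 266 nm, quantified by peak area. Detection limit 20 ng/mL; n = 4.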

MX1 [13] = assay: Antitumor activity in human MX1 cells xenografted mouse assessed as complete tumor remission at 100 mg/kg, iv administered in Q2D x 5 schedule; assay type: functional, organism-based; design: dose 100 mg/kg
Mus musculus [14] = assay: Toxicity against human U87 MG cells xenografted mouse assessed as body weight loss at 100 mg/kg, iv administered in Q2D x 5 schedule; assay type: organism-based, U-87MG ATCC; design: dose 100 mg/kg, route intravenous; conditions: in vivo; procedure, shortened: as §4
[15] = Cytotoxicity against human H1299 cells; assay type: functional, cell-based; conditions: NCI-H1299
NCI-H1299 [16] = assay: Induction of DNA interstrand cross linking in 20 Gy irradiated human H1299 cells at 10 uM after 1 hr by comet assay; assay type: functional
Procedure, shortened: (§5)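 H1299 cells (2 × 10^5) plated and grown for 32 h at 37 °C in 5% CO2, then drug-treated for 1 h. Cells given 20 Gy irradiation and embedded in 1.2% low-melting agarose for a modified comet assay under subdued light. Tail moment scored in 100 cells. Cross-linking % = [1 − (TMdi−TMcu)/(TMci−TMcu)] × 100. Three experiments, mean ± SD.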

MX1 [17] = assay: Antitumor activity in human MX1 cells xenografted mouse assessed as complete tumor remission at 75 mg/kg, iv administered in Q2D x 8 schedule; assay type: functional, organism-based; design: dose 75 mg/kg
Mus musculus [18] = assay: Toxicity against human MX1 cells xenografted mouse assessed as body weight loss at 75 mg/kg, iv administered in Q2D x 8 schedule; assay type: organism-based; design: dose 75 mg/kg, route intravenous; conditions: in vivo
MX1 [19] = assay: Antitumor activity in human MX1 cells xenografted mouse assessed as complete tumor remission at 30 mg/kg, iv administered in Q2D x 5 schedule; assay type: functional, organism-based; design: dose 30 mg/kg
Mus musculus [20] = assay: Toxicity against human MX1 cells xenografted mouse assessed as body weight loss at 30 mg/kg, iv administered in Q2D x 5 schedule; assay type: organism-based; design: dose 30 mg/kg, route intravenous; conditions: in vivo; procedure, shortened: as §4
NCI-H1299 [21] = assay: Induction of DNA interstrand cross linking in 20 Gy irradiated human H1299 cells at 200 uM after 1 hr by comet assay; assay type: functional; procedure, shortened: as §5
[22] = Stability in mouse assessed as half life; assay type: ADME, organism-based; conditions: in vivo

Structure (SMILES) | IC50 (CCRF-CEM [1]) | IC50 (CCRF-CEM [2]) | IC50 (CCRF-CEM [3]) | Ratio IC50 (CCRF-CEM [4]) | IC50 (MX1 [5]) | IC50 (HCT-116) | Ratio IC50 (CCRF-CEM [6]) | further results
Cc1ccc(Nc2c3ccccc3nc3ccccc23)cc1NC(=O)Nc1ccc(N(CCCl)CCCl)cc1 | 34.7 nM | 33.4 nM | 16.7 nM | 2 | 584 nM | 264 nM | 2.08 | 
O=C(Nc1ccc(N(CCCl)CCCl)cc1)Nc1cc(CO)cc(Nc2c3ccccc3nc3ccccc23)c1 | 17200 nM |  |  |  | 369 nM | 216 nM | 304 | Activity (MX1 [7]): inactive; Activity (Mus musculus [8]): 10%; half-life [9]: 55 days; Activity (MX1 [10]): Active
Cc1ccc(Nc2c3ccccc3nc3c(C)cccc23)cc1NC(=O)Nc1ccc(N(CCCl)CCCl)cc1 | 91.8 nM | 128 nM | 77.8 nM | 1.64 | 240 nM | 437 nM | 1.18 | Activity (Mus musculus [11]): 10%; Activity (U-87 MG): Active; half-life [9]: 55 days; half-life at 5 ug/mL [12]: 2.26 days; Activity (MX1 [13]): Active; Activity (Mus musculus [14]): 15%; IC50 [15]: 510 nM; Activity (NCI-H1299 [16]): 39.2%
COc1ccc(NC(=O)Nc2ccc(N(CCCl)CCCl)cc2)cc1Nc1c2ccccc2nc2c(C)cccc12 | 57.4 nM | 30.6 nM | 29.7 nM | 1.3 | 1810 nM | 571 nM | 1.93 | 
Cc1ccc(NC(=O)Nc2ccc(N(CCCl)CCCl)cc2)cc1Nc1c2ccccc2nc2c(C)cccc12 | 23 nM | 24.5 nM | 11.4 nM | 2.15 | 589 nM | 158 nM | 2.02 | 
Cc1cc(NC(=O)Nc2ccc(N(CCCl)CCCl)cc2)cc(Nc2c3ccccc3nc3ccccc23)c1 | 384 nM | 593 nM | 141 nM | 4.2 | 529 nM | 816 nM | 2.72 | Activity (MX1 [17]): Active; Activity (Mus musculus [18]): 10%
COc1cc(NC(=O)Nc2ccc(N(CCCl)CCCl)cc2)cc(Nc2c3ccccc3nc3c(C)cccc23)c1 | 49.8 nM | 43.3 nM | 29.6 nM | 1.46 | 868 nM | 242 nM | 1.68 | 
Cc1cccc2c(Nc3cc(CO)cc(NC(=O)Nc4ccc(N(CCCl)CCCl)cc4)c3)c3ccccc3nc12 | 394 nM | 1790 nM | 31.1 nM | 57.5 | 125 nM | 263 nM | 12.7 | half-life [9]: 59 days; Activity (MX1 [19]): Active; Activity (Mus musculus [20]): 10%
Cc1ccc(NC(=O)Nc2ccc(N(CCCl)CCCl)cc2)cc1Nc1c2cccc(C)c2nc2c(C(=O)NCCN(C)C)cccc12 | 176 nM | 303 nM | 11.9 nM | 25.4 | 60.1 nM | 60 nM | 14.7 | 
COc1cc(NC(=O)Nc2ccc(N(CCCl)CCCl)cc2)cc(Nc2c3ccccc3nc3c(C(=O)NCCN(C)C)cccc23)c1 | 30.2 nM | 951 nM | 13.2 nM | 72 | 638 nM | 110 nM | 2.29 | 
O=C(Nc1ccc(N(CCCl)CCCl)cc1)Nc1c2ccccc2nc2ccccc12 | 385 nM | 378 nM | 229 nM | 1.65 | 810 nM | 900 nM | 1.68 | 
COc1ccc(Nc2c3ccccc3nc3c(C)cccc23)cc1NC(=O)Nc1ccc(N(CCCl)CCCl)cc1 | 11.5 nM | 24.6 nM | 9.2 nM | 2.76 | 367 nM | 74.9 nM | 1.25 | 
CC[C@]1(O)C[C@@H]2CN(CCc3c([nH]c4ccccc34)[C@@](C(=O)OC)(c3cc4c(cc3OC)N(C)[C@H]3[C@@](O)(C(=O)OC)[C@H](OC(C)=O)[C@]5(CC)C=CCN6CC[C@]43[C@@H]65)C2)C1 [VINBLASTINE] |  |  |  |  | 2.9 nM | 1.8 nM |  | 
COc1ccc(Nc2c3ccccc3nc3ccccc23)cc1NC(=O)Nc1ccc(N(CCCl)CCCl)cc1 | 33.8 nM | 54.9 nM | 7.7 nM | 7.13 | 1200 nM | 256 nM | 4.39 | 
COc1ccc(NC(=O)Nc2ccc(N(CCCl)CCCl)cc2)cc1Nc1c2ccccc2nc2ccccc12 | 58.8 nM | 54.8 nM | 44.2 nM | 1.24 | 591 nM | 188 nM | 1.33 | 
N[C@@H](Cc1ccc(N(CCCl)CCCl)cc1)C(=O)O [MELPHALAN] |  |  |  |  |  |  |  | Activity (NCI-H1299 [21]): 47.3%
OCc1cc(Nc2c3ccccc3nc3ccccc23)cc(OCCN(CCCl)CCCl)c1 | 3.2 nM | 12.8 nM | 3.33 nM | 3.84 |  | 6.5 nM | 0.96 | half-life [22]: < 0.0174 days
COc1cc(NC(=O)Nc2ccc(N(CCCl)CCCl)cc2)cc(Nc2c3ccccc3nc3ccccc23)c1 | 50.4 nM | 54.8 nM | 37.5 nM | 1.46 | 1110 nM | 496 nM | 1.34 | 
CC(=O)O[C@H]1C(=O)[C@@]2(C)[C@H]([C@H](OC(=O)c3ccccc3)[C@]3(O)C[C@H](OC(=O)[C@H](O)[C@@H](NC(=O)c4ccccc4)c4ccccc4)C(C)=C1C3(C)C)[C@]1(OC(C)=O)CO[C@@H]1C[C@@H]2O [PACLITAXEL] |  | 1270 nM | 1.3 nM | 980 | 35 nM | 1.3 nM | 330 | 
